Results on ten compounds are retold here after ChEMBL document CHEMBL4376840, “Application of Fluorine- and Nitrogen-Walk Approaches: Defining the Structural and Functional Diversity of 2-Phenylindole Class of Cannabinoid 1 Receptor Positive Allosteric Modulators” (J Med Chem, 2020).

Data set [1] has as its target Cannabinoid receptor 1 (Rattus norvegicus) (UniProt P20272). Briefly: Allosteric agonist activity at N-terminal GFP-tagged rat CB1R expressed in HEK293 cells assessed as inhibition of forskolin-induced cAMP production by measuring cAMP accumulation at minimal level at higher concentrations after 30 min by TR-FRET assay relative to forskolin. In kind it is functional, cell-based. The gist of the method: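 HEK293 cells stably expressing N-terminal GFP-tagged rat CB1R were trypsin-EDTA dissociated and resuspended in HBSS with 0.1% BSA and 0.5mM IBMX at 500 cells/well. Cells got 5μM forskolin plus compound (1 pM – 10 μM) alone for 30 min. 4-parameter fit; Emin is the lower plateau. n ≥ 3, triplicate.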
On the technique in general: Cyclic AMP is a second messenger, typically raised through Gs and lowered through Gi signalling.

The conditions of data set [2]: buffer, pH 7.4, 24 h.
Data set [3] addresses T1, Cannabinoid receptor 1 (Homo sapiens, UniProt P21554). Description: Positive allosteric modulatory activity at human CB1R expressed in CHO-K1 cells assessed as increase in CP55940-induced beta-arrestin2 recruitment after 90 mins in presence of CP55940 at EC20 concentration by pathhunter beta-arrestin assay relative to control. In kind it is cell-based. The method, boiled down: (§1)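 Read-out was chemiluminescent β-arrestin2 recruitment, fit with a 4-parameter regression. n = 1–3 independent experiments in duplicate.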
In general terms: Activated receptors often draw arrestin, which recruitment assays turn into a signal.

The target of data set [4] is T1, Cannabinoid receptor 1. Description: Positive allosteric modulatory activity at human CB1R expressed in CHO-K1 cells assessed as increase in CP55940-induced beta-arrestin2 recruitment after 90 mins in presence of CP55940 at EC20 concentration by pathhunter beta-arrestin assay. It is filed as cell-based. The method, boiled down:
as §1

Data set [5] has as its target T1, Cannabinoid receptor 1. Briefly: Positive allosteric modulatory activity at human CB1R expressed in CHO-K1 cells assessed as increase in CP55940-induced inhibition of forskolin-stimulated cAMP production after 30 mins in presence of CP55940 at EC20 concentration by hit-hunter cAMP assay. In kind it is functional, cell-based. The gist of the method: (§2)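 Read-out was chemiluminescent cAMP detection, fit with a variable-slope 4-parameter regression. n = 1–3 independent experiments in duplicate.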

Data set [6] deals with T1, Cannabinoid receptor 1. Description: Positive allosteric modulatory activity at human CB1R expressed in CHO-K1 cells assessed as increase in CP55940-induced inhibition of forskolin-stimulated cAMP production after 30 mins in presence of CP55940 at EC20 concentration by hit-hunter cAMP assay relative to control. In kind it is functional, cell-based. The method, boiled down:
as §2

The target in data set [7] is Cannabinoid receptor 1 (Rattus norvegicus) (UniProt P20272). Description: Positive allosteric modulatory activity at N-terminal GFP-tagged rat CB1R receptor expressed in HEK293 cells assessed as leftward shift in CP55940 dependent concentration response curve for inhibition of forskolin-induced cAMP accumulation after 30 mins by TR-FRET assay. In kind it is functional, cell-based.

For data set [8], the target named is T1, Cannabinoid receptor 1. Description: Positive allosteric modulatory activity at human CB1R expressed in CHO-K1 cells assessed as increase in CP55940-induced inhibition of forskolin-induced cAMP accumulation by measuring cAMP accumulation at minimal level at higher concentration after 90 mins in presence of 100 nM CP55940 by hit-hunter cAMP assay relative to forskolin. In kind it is functional, cell-based. The method, boiled down: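 Uses the HitHunter CHO-K1 hCB1R cAMP set-up above. […] Data normalized to % forskolin, 4-parameter fit. n ≥ 6, triplicate.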

Data set [9] concerns the target T1, Cannabinoid receptor 1. Description: Positive allosteric modulatory activity at human CB1R expressed in CHO-K1 cells assessed as maximal increase in CP55940-induced beta arrestin2 recruitment after 90 mins in presence of 100 nM CP55940 by pathhunter beta-arrestin assay relative to CP55940. In kind it is cell-based.
Data set [10] concerns the target Cannabinoid receptor 1 (Rattus norvegicus) (UniProt P20272). Briefly: Positive allosteric modulatory activity at N-terminal GFP-tagged rat CB1R receptor expressed in HEK293 cells assessed as downward shift in CP55940 dependent concentration response curve for inhibition of forskolin-induced cAMP accumulation after 30 mins by TR-FRET assay. In kind it is functional, cell-based.

Data set [11] concerns the target T1, Cannabinoid receptor 1. Description: Allosteric agonist activity at human CB1R expressed in CHO-K1 cells assessed as inhibition of forskolin-induced cAMP accumulation by measuring cAMP accumulation at minimal level at higher concentrations after 90 mins by hit-hunter cAMP assay relative to forskolin. In kind it is functional, cell-based. The gist of the method: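 HitHunter CHO-K1 hCB1R cells (20,000/well) were held overnight in Opti-MEM with 1% FBS. They were then co-treated at 37°C with 10 μM forskolin plus compound alone (0.10 nM – 10 μM) for 90 min. Chemiluminescent cAMP detection followed (two 60-min room-temperature steps). Data as % forskolin, variable-slope 4-parameter fit; Emin is the lower plateau. n ≥ 6, triplicate.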

For data set [12], the target named is T1, Cannabinoid receptor 1. Description: Agonist activity at human CB1 receptor expressed in CHO cell membranes assessed as increase in G-protein coupling by measuring [35S]GTPgammaS binding after 90 mins in presence of [35S]GTPgammaS by liquid scintillation analysis relative to control. In kind it is functional. The method, boiled down: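 [35S]GTPγS binding to G protein in membranes from CHO cells stably expressing human CB1R, with test compound given alone. Data fit to a variable-slope 4-parameter nonlinear regression. n = 4–6 independent experiments in duplicate.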

Data set [13] deals with T1, Cannabinoid receptor 1. Description: Allosteric agonist activity at human CB1R expressed in CHO-K1 cells assessed as increase in beta arrestin2 recruitment after 90 mins by pathhunter beta-arrestin assay relative to CP55940. It is filed as cell-based. The gist of the method:
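PathHunter CHO-K1 hCB1R cells (20,000/well) were held overnight in Opti-MEM with 1% FBS. Compound alone (0.10 nM – 10 μM) was given at 37°C for 90 min, then detection solution for 60 min at room temperature and chemiluminescence was read.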

In data set [14] the test system is Mus musculus. Description: Potentiation of […] WIN55212-2-induced reduction in intraocular pressure in ocular normotensive C57BL/6J mouse assessed as change in IOP at 0.2% administered topically to eye measured after 12 hrs by tonometry. It is filed as functional.
In data set [15] the test system is Mus musculus. Description: Reduction of intraocular pressure in ocular hypertensive NEE mouse harboring Sh3pxd2b deletion mutant at 0.2% administered topically to eye after 6 hrs by tonometry. In kind it is functional. The method, boiled down: (§3)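 Ocular hypertensive NEE mice (1 bp deletion in Sh3pxd2b) received topical 0.2% compound alone. IOP change from baseline (time 0) was measured at 1, 6 and 12 h; paired t-tests.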

Data set [16] relates to Mus musculus. Briefly: Potentiation of […] WIN55212-2-induced reduction in intraocular pressure in ocular normotensive C57BL/6J mouse assessed as change in IOP at 0.2% administered topically to eye measured after 6 hrs by tonometry. In kind it is functional.
A short description of data set [17]: Half life in human liver microsomes at 1 uM up to 45 mins in presence of NADPH by LC-MS/MS analysis. For orientation: Microsomes from liver hold many membrane-bound enzymes, among them those of drug oxidation.
The subject of data set [18] is Mus musculus. Description: Reduction of intraocular pressure in ocular hypertensive NEE mouse harboring Sh3pxd2b deletion mutant at 0.2% administered topically to eye after 1 hr by tonometry. It is filed as functional. The method, boiled down:
as §3

The subject of data set [19] is Mus musculus. Description: Reduction of intraocular pressure in ocular hypertensive NEE mouse harboring Sh3pxd2b deletion mutant at 0.2% administered topically to eye after 12 hrs by tonometry. In kind it is functional, organism-based. The gist of the method:
as §3

The nature of data set [20]: Toxicity in C57BL/6 mouse assessed as effect on hypothermia at 0.1 to 10 mg/kg, ip after 15 mins by thermometric method. In kind it is organism-based. The following applies: in vivo. The gist of the method:
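Male C57BL/6 mice were given 0.1 – 10 mg/kg compound or vehicle (1:1:18 ethanol:cremaphor:saline). Body temperature was measured at 15 min and expressed relative to vehicle (100%). n = 5–6.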

Data set [21] in a line: Half life in rat liver microsomes at 1 uM up to 45 mins in presence of NADPH by LC-MS/MS analysis.
In data set [22] the test system is Mus musculus. Briefly: Potentiation of […] WIN55212-2-induced reduction in intraocular pressure in ocular normotensive C57BL/6J mouse assessed as change in IOP at 0.2% administered topically to eye measured after 1 hr by tonometry. It is filed as functional.
The subject of data set [23] is Mus musculus. Description: Antinociceptive activity in C57BL/6 mouse at 3 to 10 mg/kg, ip after 20 mins post treatment by warm water tail-flick assay. In kind it is functional, organism-based.
For data set [24] the following is noted: buffer, pH 7.4, 2 h.
For data set [25] the following is noted: human, microsomes, 1 µM.
For data set [26] the following is noted: rat, microsomes, 1 µM.
Data set [27] deals with Cannabinoid receptor 1 (Mus musculus) (UniProt P47746). Briefly: Positive allosteric modulation activity at CB1 receptor in C57BL/6 mouse hippocampal neurons assessed as increase in depolarization-induced suppression of excitation at 1 uM at -70 mV holding potential by whole cell patch clamp assay.
Data set [28] can be described thus: Toxicity in C57BL/6 mouse assessed as catalepsy at 0.1 to 10 mg/kg, ip after 5 mins by bar holding assay. In kind it is organism-based. The following applies: in vivo. The method, boiled down: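 Male C57BL/6 mice were given 0.1 – 10 mg/kg compound or vehicle (1:1:18 ethanol:cremaphor:saline). Catalepsy was assessed at 5 min as % MPE with a 60 sec maximum. n = 5–6.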

Active and inactive are the calls of the source. The rule behind the calls is not given here.

Sequence of Cannabinoid receptor 1 (Rattus norvegicus) (P20272 whole entry): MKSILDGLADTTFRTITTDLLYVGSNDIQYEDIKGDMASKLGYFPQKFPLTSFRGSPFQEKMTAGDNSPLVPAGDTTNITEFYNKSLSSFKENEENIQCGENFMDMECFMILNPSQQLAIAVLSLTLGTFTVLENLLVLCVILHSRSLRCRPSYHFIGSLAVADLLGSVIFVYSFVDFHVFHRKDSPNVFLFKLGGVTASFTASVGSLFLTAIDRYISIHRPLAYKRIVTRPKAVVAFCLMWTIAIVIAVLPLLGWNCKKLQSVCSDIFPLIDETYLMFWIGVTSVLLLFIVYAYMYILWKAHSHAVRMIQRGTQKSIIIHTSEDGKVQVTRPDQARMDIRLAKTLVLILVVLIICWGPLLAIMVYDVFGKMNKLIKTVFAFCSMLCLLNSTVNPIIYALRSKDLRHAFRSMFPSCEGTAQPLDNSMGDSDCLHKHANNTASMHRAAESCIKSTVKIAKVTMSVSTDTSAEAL
T1 sequence (P21554 whole entry): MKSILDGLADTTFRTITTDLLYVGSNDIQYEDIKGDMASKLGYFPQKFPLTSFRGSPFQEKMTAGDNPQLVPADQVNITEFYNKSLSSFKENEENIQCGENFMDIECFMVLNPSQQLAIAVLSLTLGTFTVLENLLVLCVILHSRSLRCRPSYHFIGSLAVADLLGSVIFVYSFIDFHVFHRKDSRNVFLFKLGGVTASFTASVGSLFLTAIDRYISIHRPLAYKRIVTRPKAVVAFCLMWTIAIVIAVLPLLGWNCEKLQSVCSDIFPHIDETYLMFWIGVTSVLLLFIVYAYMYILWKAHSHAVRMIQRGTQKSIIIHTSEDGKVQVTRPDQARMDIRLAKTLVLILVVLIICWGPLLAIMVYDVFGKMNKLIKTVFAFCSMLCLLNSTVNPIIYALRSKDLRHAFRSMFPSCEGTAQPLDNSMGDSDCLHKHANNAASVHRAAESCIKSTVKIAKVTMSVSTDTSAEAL
Sequence of Cannabinoid receptor 1 (Mus musculus) (P47746 whole entry): as the sequence (P20272 whole entry) above, with E95D counted along it

Regarding `CCCCCCC(C)(C)c1ccc([C@@H]2C[C@H](O)CC[C@H]2CCCO)c(O)c1`, the Emin in [1] is 29%.
As usually defined, the Emax is the size of the effect at its maximum, as opposed to the concentration needed. As a reminder, the EC50 is the concentration at which the effect is half-maximal. For the compound `O=[N+]([O-])CC(c1ccccc1)c1c(-c2ccncc2)[nH]c2ccccc12` (centres undefined), in data set [2], the Therm_solubility was found to be 2.1 µM. Moreover, the Emax amounted to 19% in data set [3] and 88% in data set [6]. The EC50 in [4] came out at 1.6 µM; in [5], 3.1 µM.
With `O=[N+]([O-])CC(c1ccccc1)c1c(-c2ccccc2)[nH]c2cnccc12` (centres undefined), the Therm_solubility in data set [2] was 6.8 µM. Besides, the Emax in [3] amounted to 5.1%; in data set [6], 5.2%. The EC50 in data set [4] was above 10 µM; in data set [5], 0.45 µM.
Consider `O=[N+]([O-])CC(c1ccccc1)c1c(-c2ccccc2)[nH]c2ccncc12` (centres undefined), for which the Therm_solubility in data set [2] was determined as 23.6 µM. For the same compound, the Emax in data set [3] was found to be 2.8%; in [6], 4%. In addition, the EC50 in [4] and in data set [5] was above 10 µM throughout.
Take `O=[N+]([O-])CC(c1ccccc1)c1c(-c2ccccc2)[nH]c2ccccc12` (racemic): the Activity result in data set [7] and in data set [10] was “Dose-dependent effect” throughout. Further, the Emax in data set [3] turned out to be 46%; in [9], 72%; in [12], 28%; in [13], 27%. In addition, the Emin came out at 21% in [8] and 1.8% in [11].
As to `O=[N+]([O-])CC(c1ccccc1)c1c(-c2cccnc2)[nH]c2ccccc12` (centres undefined), in data set [2], the Therm_solubility was 4.9 µM. Also, the maximal effect (Emax) was 9.2% in [3] and 150% in [6]. The concentration for a half-maximal effect (EC50) is above 10 µM in data set [4] and 1.1 µM in [5].
As for `O=[N+]([O-])CC(c1ncccc1F)c1c(-c2ccccc2)[nH]c2ccccc12` (centres undefined), the Activity in data set [14] is listed as 0.1 mmHg; in data set [15] it was 3.6 mmHg; in data set [16] it was -0.6 mmHg; in data set [18], 2.5 mmHg; in data set [20] it was “Non-Toxic”; in data set [22] it was -0.7 mmHg. Also, the Activity entry in data set [28] is recorded as “Non-Toxic”. Further, the t1/2 was 27.4 min in data set [17] and 4.08 min in data set [21]. For the same compound, the inhibition entry in [19] is “inactive”. In [23], the outcome was inactive. In [24], this compound gave a Kinetic_solubility of 3.13 µM. The CLH in [25] worked out at 84.5 µL/min; in [26] it was 556 µL/min. Also, in [27], the result was Active.
As to `O=[N+]([O-])CC(c1ccccc1)c1c(-c2ccccc2)[nH]c2ncccc12` (centres undefined), in [2], the Therm_solubility is 159 µM. Moreover, the Emax in data set [3] is 7%; in data set [6] it was 39%. Also, the half-maximal effective concentration (EC50) in data set [4] was above 10 µM; in [5], 1.1 µM.
`O=[N+]([O-])CC(c1ccccc1)c1c(-c2ccccc2)[nH]c2cccnc12` (centres undefined) returned a Therm_solubility in data set [2] of 11.2 µM. For the same compound, the figures for the maximum response (Emax) in [3] and in [6] were 30% and 81%, respectively. Also, the EC50 in data set [4] is 1.6 µM; in data set [5] it was above 10 µM.
Compound `O=[N+]([O-])CC(c1ccccn1)c1c(-c2ccccc2)[nH]c2ccccc12` (centres undefined) returned a Therm_solubility in data set [2] of 2.8 µM. For the same compound, the Emax in data set [3] turned out to be 5.8%; in data set [6], 130%. The EC50 in data set [4] was above 10 µM; in [5], 0.26 µM.
